Measurements from the EternaBench riboswitch data.

System: MS2 coat protein
Experiment: apparent Kd, MS2 coat protein; higher = weaker binding; RNA-MaP array; FMN 200 µM where present
Summary of the method: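 In 100 mM Tris-HCl pH 7.5, 80 mM KCl, 4 mM MgCl2, BSA, DTT, yeast tRNA and Tween-20, SNAP-549-labelled MS2 coat protein was titrated from 0.7 or 1.5 nM, doubling to 3 µM, over designs transcribed by stalled E. coli RNA polymerase on Illumina sequencing-chip clusters. This was done first without ligand, then with ligand held constant. After green signal was normalised to red-channel RNA signal and control-cluster median Fmax, the apparent Kd was taken as the median of filtered per-cluster binding-curve fits.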

[1] = designed as: OFF switch for flavin mononucleotide, no ligand
[2] = ligand present: flavin mononucleotide, designed as: OFF switch for flavin mononucleotide
[3] = designed as: ON switch for flavin mononucleotide, no ligand
[4] = ligand present: flavin mononucleotide, designed as: ON switch for flavin mononucleotide

Row | Sequence | apparent Kd [1] [nM] | apparent Kd [2] [nM] | apparent Kd [3] [nM] | apparent Kd [4] [nM]
1 | GCUUGAGCUGUGAGGAUAUGAGUUCGGAAAUGAGCUUAGAAGGCACAUGAGGAUCACCCAUGUAAGGUUCGAGU | 38 | 17.7 |  | 
2 | AGAAAACAUGAGGAUCACCCAUGUAGAAAUAUGGGAGGAUAUACAAAGACGAAAGUCGAGGUAGAAGGCCUAAAGA |  |  | 100 | 23.4
3 | AAAAAAAAAAGACAGGAUAUACAAUAUAUUACAUGAGGAUCACCCAUGUUUUUUUUUUAAUUAAAGUAGAAGGGUCAAAAAAAAAA |  |  | 52.2 | 40
4 | CAGCGAAAGCUGAAUCUGUAGAGAGAGGAUAUACGAGGCGAAAUCCAUACAUGAGGAUCACCCAUGUAGAAGGCUCUCUACAGU | 155 | 363 |  | 
5 | GCGAUGAUCGAGAAGGCCACUACAUGAGGAUCACCCAUGUCGUGGUGUAUUGGAGGAUAUCGAUCGGCGUCUUAUGAGGACAUG | 5.02 | 8.26 |  | 
6 | UUGAUAUUGUAAGGAUAUACUCUGUGAUGAAGAGUAGAAGGUACUUACAUGAGGAUCACCCAUGUUUAACGAGAUACUAAUCGU |  |  | 48.9 | 20
7 | UCCUUAUCGGUCAGGAUAUACACCCGUUUCUCCUUGUAGAAGGGACAUGAGGAUCACCCAUGUACAGUACAUCU | 20.4 | 19.1 |  | 
8 | ACAGCAGUAGGAUAUACAUCACCAUCCGACCGUUGAUUUCAACAUGAGGAUCACCCAUGUAGAAGGGCUAGUUG | 93.2 | 65.7 |  | 
9 | CGCGAACAUGAGGAUCACCCAUGUGAAAAACACAGAGGAUAUGUCGCAUGCGUGUAAAAGACAGAAGGCUGUCGCG |  |  | 45.5 | 21.9
10 | CCGGGCUAGGAGAAGGGCUAGAGUGUGAUAUAUUUGCCCGCGAGCACAUGAGGAUCACCCAUGUAGCAGGAUAUCCAAGCCGGU | 7.25 | 21.2 |  | 
11 | GCUCUGGCAUGAGGAUAUGGUCAGCUUUGCUGACCAGAAGGCAUGUCAAUAGACAUGAGGAUCACCCAUGUAGUUAACAGAGCA |  |  | 538 | 37.3
12 | CAGUUGGGCUCAGGAUAUCGGGUUUAACAUGAGGAUCACCCAUGUCGUCCGCGAAAGCGGAAUCACGAGAAGGGAGACCAGCGA |  |  | 9.12 | 6.42
13 | GUCCGAAGGGAGAAGGGCUAGGAGGUCCAGCUUAUGUGUGUUGCAACAUGAGGAUCACCCAUGUAGCAGGAUAUCCCUUGUACA | 54.2 | 267 |  | 
14 | GUUGCUUUCCGAGGAUAUUCUGGGCGUGGUUAUACAUGAGGAUCACCCAUGUGGCGGUUGCCUAGGGAGAAGGCGGGCUGCUUC |  |  | 20.3 | 17.9
15 | CGAUAUAUGAAGGGCGAAAACGCACAUGAGGAUCACCCAUGUAGAAGGCGAUCCGCAACGCGGAUCGAGGAUAUAUAGUAUACA | 21.1 | 23 |  | 
16 | ACGACGAAAGUCGAACGAUGAUCGAGAAGGACAUGAGGAUCACCCAUGUUCCGUGUAACACGCAUGUAGGAUAUCGAUCAUCGA | 5.17 | 11.4 |  | 
17 | CCUCCACAUUAGGAUAUCGUCACAGAAAUGUGACGAGAAGGAAUGACAUGAGGAUCACCCAUGUUAACGUGAUG | 34.4 | 195 |  | 
18 | ACACAUGAGGAUCACCCAUGUAGCUGACGUCUGCGCCAGCCACAGGAUAUACGGCAACACAAACCGUAGAAGGGUGAUAAACAC |  |  | 114 | 23
19 | AAAAAGUGAGGAUAUACGGUGUGGAGUAGACACAACCAGACGUAGAAGGCACAUGAGGAUCACCCAUGUCCAAA | 24.1 | 21.4 |  | 
20 | AAUAAUAAGGAGGAUAUCGUAUCGGAAACGAUACGAGAAGGUCUAACAUGAGGAUCACCCAUGUUCCUCAAAUA | 38.1 | 54.3 |  | 
21 | CCCUGAUCGAGAGGUAGGAGUGGUAGAAGGCGACCGGUGCCAGAUGACAUGAGGAUCACCCAUGUCGAGGAUAUACCACAGAAU | 7.6 | 11.5 |  | 
22 | GAUAGGACAGAGAAGGACAUAGCUAGAGAUACUAGCAUAAGAACUUUCACAUGAGGAUCACCCAUGUAGGAUAUCUGUCCUAUC | 4.96 | 5.53 |  | 
23 | UGUGUGUGGGCAGGAUAUGCAUGAAUAUGUAUGAUGUAGUGUGAUGUAACAUGAGGAUCACCCAUGUAGAAGGGCCGGUGUAUG | 94.5 | 122 |  | 
24 | GCGCAAACAUGAGGAUAUGUAUUAAAUAAUAAUACAGAAGGCAUGUCAAAUGACAUGAGGAUCACCCAUGUUGGCAAAAUGCGC |  |  | 80.6 | 15.9
25 | GCGAGCAUACAGAAGGGAUCGUCGUCGCGGCUGUCAGGAUAUGUAGCUUGGCCUAAACAUGAGGAUCACCCAUGUAUAAUGCUA |  |  | 111 | 18.6
26 | UUUCUGUGAGGAUAUCAGUAGUAAAUAAAUAAAAUUACUACUGAGAAGGCACAUGAGGAUCACCCAUGUUCCUU | 12.2 | 29.7 |  | 
27 | AGAGUUGACUCAGGAUAUACGGGAAUGUGCCGCGACAUGAGGAUCACCCAUGUAGAAGGGAGAGAGAAGAAGAGAUGUAGAAGA | 56.1 | 54 |  | 
28 | AUUUUUUGUCAUGUACAUGAGGAACAUGAGGAUCACCCAUGUAGAAGGAAUUUUUUUAAGUUUAGUUAGGAUAUACAUAUAUUU | 53.9 | 30 |  | 

Row | Sequence | apparent Kd [1] [nM] | apparent Kd [2] [nM] | apparent Kd [3] [nM] | apparent Kd [4] [nM]
29 | AUGCUUCUCUCAGGAUAUUACAACAUGAGGAUCACCCAUGUACAUGACAUGACGAUCACGCAUGUUAAGAAGGGAGAGAAGCAU | 718 | 583 |  | 
30 | UGUCGGAGCAGAGGAUAUUACAUGAGGAUCACCCAUGUAUGAACCAAUAGCUGGCAACAGCAAUGUAAGAAGGCUGCUCCGACA | 12.8 | 168 |  | 
31 | GUCCAACAUGAGGAUCACCCAUGUCAGGAUAUACCGGGCGAAAGAAAGGCCCAUAAGGGUAGAAGGGACGGUGU | 15.8 | 21 |  | 
32 | GGUCGACAUGAGGAUCACCCAUGUCAGGAUAUCGUCACUGGAGCUGCGGCUCCAGUGACGAGAAGGGAUAUGAU | 41.3 | 37.4 |  | 
33 | ACAUGCGGAUGAGGAUAUUCAUCCAUGAGGAUAGAAGAAGGCAUACAUGAGGAUCACCCAUGUAUACACAUGAGGAUCCCUUAU | 59 | 137 |  | 
34 | CCAUAAAGGUAGGAUAUCGAUUUUAAUUAAUAUCGAGAAGGGUCAACAUGAGGAUCACCCAUGUCAGCAUGUAA | 60.9 | 58.7 |  | 
35 | ACUAUACGAGGAUAUACUGUCAGUACUCAGAGGUUAAUGUGACAUGAGGAUCACCCAUGUAGAAGGCGUUUACU | 28.9 | 31.3 |  | 
36 | GUCAGCUCGUGAGGAUAUACAACACUGCUUCGGCAGUGUAUUAAGGUCACAUGAGGAUCACCCAUGUAGAAGGCACGAGCUGAU | 8.12 | 105 |  | 
37 | CGGCAUCAUGUAGGAUAUGCGUGGCGAAGCUAUGCAGAAGGACAUGAGGAUCACCCAUGUCUUACCUAGCGUACUAGGUUGCCG | 6.37 | 16.1 |  | 
38 | UGUCGGAGCAGAGGAUAUUACAUGAGGAUCACCCAUGUAUGCACCAAUAGCUGGAAACAGCAAUGUAAGAAGGCUGCUCCGACA | 5.38 | 15.2 |  | 
39 | GCAGGUCGGAAGGAUAUGAAUCUGCUCGCAGUUUCAGAAGGUCUGACAUGAGGAUCACCCAUGUUGGGCGCAUC | 56.5 | 236 |  | 
40 | GCAGCGCCUGACAUGAGGAUCACCCAUGUUCCAUUGUUGAGUCAGGAUAUAGUCUAGAAACUAGACUAGAAGGGAUAUGCUGCU |  |  | 70.2 | 50.8
41 | UGAUCGAGAGAUCUUAGAUUCUGGUAGGAUAUACAUUAUAGAAGUUAUACAUGAGGAUCACCCAUGUAGAAGGACUAGAGUCUA | 5.73 | 7.54 |  | 
42 | ACAUAAAUUCGAGGAUAUCGGUGAAAUAAUUUACGAGAAGGCGAUAAUAGUUAUAAACUUAUAGACAUGAGGAUCACCCAUGUA |  |  | 31.6 | 32.4
43 | AAAAAAAAAACUCAGGAUAUAGAUAAUUGAACAUGAGGAUCACCCAUGUAGUGAAAAAAAAAAAAUUAGAAGGGAGGAAAAAAAAA |  |  | 67.8 | 58.8
44 | UGUCGGAGCAGAGGAUAUACAUGAGGAUCACCCAUGUAAUAAAGUGAAGCCUGGAAACAGGCAAUGUAGAAGGUUGCUCCGACA | 7.2 | 31.5 |  | 
45 | AAUUAGUGAGGAUAUACGGGAGGGAGGGAGGGAGGGAGGGAGUAGAAGGCACAUGAGGAUCACCCAUGUAAUUA | 15.1 | 22.7 |  | 
46 | GCUAGGAUGUGAGGAUAUGCUGAGGAUACUUCAGCAGAAGGCACAUGAGGAUCACCCAUGUACACUUAUCAUAAAUACCCUAGC | 12.7 | 16.2 |  | 
47 | AGCUGUGGCCGAGGAUAUCUAUCUCAUAAAACCGAAAUAUAAUCGGACAUGAGGAUCACCCAUGUAGAGAAGGCGGUCUCAGCA | 27.6 | 129 |  | 
48 | UCUGCCGCCGUGAGGAUAUGCCCGCGCGCCCGCGGGCAGAAGGCACAUGAGGAUCACCCAUGUCCCGCGGUUUU | 16.3 | 37.3 |  | 
49 | UUCACGUCAGGAUAUCCAUAUUUCCGAAAUAACGGUACUUUGGAGAAGGGACAUGAGGAUCACCCAUGUCCUCG |  | 40.1 |  | 
50 | CUUUCGUGAGGAUAUGUGGCUUCGAUCGUGAGAUCGAAGCUACAGAAGGCACAUGAGGAUCACCCAUGUUCCUC | 38.5 | 544 |  | 
51 | UGAGCUUGAGGAUAUACAUGACGUGCCGUAGCACGAGGUCUACAUGAGGAUCACCCAUGUAGAAGGCAAGUUCU | 29.6 | 192 |  | 
52 | GCGUAAGAAUUAAUUGUGACUGACAGAAGGCAAUAGUAUGUGUCCGACAUGAGGAUCACCCAUGUUGAGGAUAUGUCUUGACGC | 4.64 | 5 |  | 
53 | GGUGCGUUUGUGAGGAUAUGCUGGUCCUUGGUUCGGCAGAAGGCACAUGAGGAUCACCCAUGUGGUGUCGCUCC | 41.7 | 139 |  | 
54 | GCGUAUUAGGUGUAGCUAGACAUUCAAGAAGGGUGAAGAACAUGAGGAUCACCCAUGUAGUUGUUACAGGAUAUUGAUUUACGC |  |  | 785 | 260
55 | CGAGAAAUCGUAGGAUAUGGUGAUGUACAUGAGGAUCACCCAUGUCCGUCUUCUCUCACAAGAUGCCAGAAGGACGAUUUCUGG |  |  | 712 | 122
